Bfl-1 A1 inh = inhibitors of the anti-apoptotic protein A1, read as caspase activation; AID 2462; MEF A1-2A-BIM cells, Caspase-Glo 3/7 luminescence, 3 h; percent of clofoctol response, vehicle zero; actives 0.066% (n = 330,000); caspase activation, % (no concentration beside the values);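 active = over half of replicate activation scores above 10%, or exactly half above 10 with the replicate mean above 10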
CHOP inh = blocks CHOP induction under ER stress | CHO-K1 CHOP-promoter luciferase, tunicamycin-induced, 15-18 h | inhibition, % at 10 µM | actives 3.8% (n = 220,000);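 active = compounds that reduced the stress-induced luciferase reporter signal by more than about 70% of percent inhibition, limit read from the data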
UPR CHOP act = apoptotic UPR (CHOP) activation. actives 0.34% (n = 330,000). activation, % at 10 µM. CHO-CHOP luciferase reporter, luminescence; percent of tunicamycin response over DMSO baseline;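 active = at 10 µM dose, activation of 40% or more, normalized to positive control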
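Assay system: CHO-CHOP cells, stable luciferase reporter of PERK-eIF2a-CHOP signalling / Buffer or medium: F12 plus 10% serum / Compound dosing: one dose, 10 µM in 0.5% DMSO / Times: 6 h compound treatment, 37 °C / Technique: luciferase luminescence / Read-out: % reporter activation, DMSO baseline versus tunicamycin full activation / Benchmarks: tunicamycin and DMSO controls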
XBP1 UPR activ = activators of adaptive arm of unfolded protein response (XBP1). CHO-XBP1 luciferase reporter, IRE1-XBP1 UPR activation, luminescence; percent of tunicamycin response, DMSO as zero. activation, % at 20 µM. AID 463104. actives 0.33% (n = 330,000);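 active = versus positive control, 20 µM dose yields 30% or more activation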
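assay system = CHO-XBP1 luciferase reporter cells | amount = 1000 cells/well | buffer or medium = F12 plus 10% FBS | compound dosing = single point, 20 µM final compound, 1% DMSO | incubation = 16-18 h cell attachment at 37 °C, then 6 h compound exposure | detection = Steady-Glo luminescence read | controls = tunicamycin 10 µg/mL and vehicle-only wells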
CHOP UPR conf = confirmation of apoptotic unfolded protein response (CHOP) activators | CHO-CHOP cells, CHOP-luciferase reporter luminescence; percent of tunicamycin response, DMSO as zero | activation, % at 10 µM | actives 64% (n = 1,000) | shares compounds with UPR CHOP act; in the data active = activation above about 33%
Hits are given with their value; . = inactive; / = not tested or not shown. The entries come from a sample that favours hits as a whole.

SMILES | Bfl-1 A1 inh | CHOP inh | UPR CHOP act | XBP1 UPR activ | CHOP UPR conf
COc1ccc(C(=O)COC(=O)[C@@H](NS(=O)(=O)c2ccccc2)C(C)C)cc1 | . | / | . | . | /
O=C(COC(=O)COc1ccccc1)NC12CC3CC(CC(C3)C1)C2 | . | / | . | . | /
CC(=O)Nc1ccc(-c2cn3cc(C)ccc3n2)cc1 | . | . | . | . | /
N#CC1(C#N)COC23CCCCC2C1(C#N)C(=N)O3 (stereo not given) | . | . | 64.7 | . | 54.7
Cc1ccc(NC(=O)C2CCCN2C(=O)NC2CCCCC2)cc1F (stereo not given) | . | / | . | . | /
CC(C)c1ccc(N2C(=O)CC(Sc3nc4ccccc4o3)C2=O)cc1 (stereo not given) | . | . | 199.0 | . | 95.5
Cc1cc(N2CCC(C)CC2)nc(-n2nc(C)cc2C)n1 | . | . | 86.5 | . | .
CN1CCN(Cc2cc(COCc3ccccc3)c3cccnc3c2O)CC1 | . | / | 131.0 | . | 53.6
CCCC/C(O)=C1\C(=O)CCCC1=NCCc1c(C)[nH]c2ccc(OC)cc12 | . | . | . | . | /
S=C(Nc1ccccc1)c1ccccn1 | . | . | 116.7 | . | 148.8
COc1ccc(S(=O)(=O)N2CCCCCC2)cc1C(=O)N(C)CC(=O)Nc1ccccc1C(F)(F)F | . | / | . | . | /
NC(=O)c1cccc(NC(=O)CCCCC(=O)Nc2cccc(C(N)=O)c2)c1 | . | / | 41.0 | . | .
Cc1[nH]c2ccccc2c1C(O)CN1CCC2(CC1)OCCO2 (stereo not given) | . | . | . | . | /
Cc1ccc(Cl)cc1NC(=O)COC(=O)C1CCCC1 | . | . | . | . | /
CCCCSc1nc2c(c(=O)[nH]c(=O)n2C)n1CCc1ccccc1 | . | / | . | . | /
O=C1N/C(=C/c2cccn2-c2ccccc2)C(=O)N1Cc1ccc(F)cc1 | . | . | . | . | /
CCOC(=O)c1ccc(N=C2C(=S)N(c3ccc(C(=O)OCC)cc3)C(=N)N2/N=C/c2ccccc2)cc1 | . | . | 53.1 | . | 36.7
COc1ccc(-c2cc(-c3ccc(OC)cc3)c(C#N)c(SC)n2)cc1 | . | . | . | . | /
COc1nccc(-c2ccc(F)cc2)c1C#N | . | . | . | . | /
CC(C)c1ccc(/C=C(\c2nc3ccccc3[nH]2)S(=O)(=O)c2ccccc2)cc1 | . | . | 68.8 | . | 105.7
O=C(NCCc1ccc(F)cc1)c1coc(=O)c(Br)c1 | . | / | 125.2 | . | 87.9
N#CC12COC3(CCCCC3C1(C#N)C#N)OC2=N (stereo not given) | . | . | 46.2 | . | 43.2
CC(C)(C)c1ccc(Oc2ccc(NC(=O)c3ccco3)cn2)cc1 | . | . | 42.6 | . | .
CCN(CC(=O)Nc1ccc(NC(C)=O)cc1)C(=O)c1ccc(=O)n(C)n1 | . | / | . | . | /
Oc1ccc(CN2CCN(Cc3ccccc3)CC2)c2cccnc12 | . | . | 71.0 | . | 94.1
SMILES | Bfl-1 A1 inh | CHOP inh | UPR CHOP act | XBP1 UPR activ | CHOP UPR conf
O=[N+]([O-])c1ccccc1/C=C/C=N/n1c(-c2ccccc2F)n[nH]c1=S | . | . | . | . | /
O=C(Cn1ncc(Cl)c(Cl)c1=O)NC1CCCCC1 | . | / | . | . | /
c1ccc(OCCOc2cccc3cccnc23)cc1 | . | . | . | . | /
COCc1ccc(O)c2ncccc12 | . | 82.1 | 42.8 | 36.8 | 73.2
COC(=O)[C@@]1(Cc2ccc(OC)cc2)[C@@H]2C(=CC(=O)[C@H]2CC(=O)C(=O)N(C)C)CN1C(=O)c1ccccc1 | . | . | . | . | /
Nn1c(SCC(=O)Nc2nccs2)nnc1C1CC1 | . | / | . | . | /
O=C(NCc1ccc(Cl)cc1)c1n[nH]c([N+](=O)[O-])c1Cl | . | . | . | . | /
CN(C)C(=O)COC(=O)c1ccccc1Nc1ccc(SC(F)F)cc1 | . | . | . | . | /
COc1ccc(OC)c(N=Cc2c(O)c3ccccc3oc2=O)c1 | . | / | 134 | 219 | 114
COc1cc(OC)c(NC2=CC(=O)C(=O)c3ccccc32)cc1Cl | . | / | 53.4 | . | .
Cc1ccc(Nc2cc(C)nn2-c2nc(C)cc(C)n2)cc1 | . | . | 78.8 | 30.1 | .
CCC(CO)(CO)N(CC(=O)Nc1ccc(OC)cc1)CC(=O)Nc1ccc(OC)cc1 | . | / | . | . | /
CCOC(=O)c1ccc(NC2=CC(=O)C(=O)c3ccccc32)cc1 | . | . | 65.0 | . | .
Cc1ccc(-c2cc(C(=O)Nc3ccc(S(=O)(=O)N4CC(C)OC(C)C4)cc3)[nH]n2)c(O)c1 (stereo not given) | . | . | . | . | /
CN1CCN(c2ccc(NC(=O)c3ccc([N+](=O)[O-])o3)cc2Cl)CC1 | . | / | 98.7 | . | 59.5
O=C1C(c2ccccc2)=[N+]([O-])c2ccccc21 | . | / | 66.5 | . | .
Cc1nn(-c2ccccc2)c(C)c1/C=N/NC(=O)c1cc(-c2ccc(Cl)s2)[nH]n1 | . | . | . | . | /
CNC(=S)Nc1cccc(S(=O)(=O)NCc2ccco2)c1 | . | / | . | . | /
COc1cc(S(=O)(=O)N2CCC(c3nc4ccccc4s3)CC2)ccc1S(=O)(=O)N1CC(C)CC(C)C1 (stereo not given) | . | . | 209 | . | .
CC1CN(S(=O)(=O)c2cccc(C(=O)OCc3cc(=O)oc4cc(O)ccc34)c2)CC(C)O1 (stereo not given) | . | / | . | . | /
CC(=O)Oc1ccc(C23CC4CC(CC(C4)C2)C3)cc1C(=O)O | . | / | . | . | /
COc1ccc(-c2ccc(-c3nc4c(c(=O)[nH]c(=O)n4Cc4ccccc4)n3C)o2)c([N+](=O)[O-])c1 | . | 90.2 | 59.2 | . | 40.9
CCOc1ccc(N/C(SCc2cccc([N+](=O)[O-])c2)=C(/C#N)C(N)=O)cc1 | . | . | . | . | /
c1ccc(N2CCN(c3nc(-c4ccccn4)nc4ccccc34)CC2)cc1 | . | . | 96.7 | . | .
Oc1c(C(Nc2ccccn2)c2ccccn2)ccc2cccnc12 (stereo not given) | . | . | 58.8 | . | 70.8
SMILES | Bfl-1 A1 inh | CHOP inh | UPR CHOP act | XBP1 UPR activ | CHOP UPR conf
Cc1ccccc1S(=O)(=O)NC1OC(=O)C(Cl)=C1Cl (stereo not given) | . | . | 47.4 | . | 39.8
O=C(Nc1cccc(Br)c1)c1ccc(OC2CSC2)cc1 | . | . | . | . | /
COCCN1CSC(=S)N(Cc2ccco2)C1 | . | . | 90.8 | . | 53.0
Cc1ccc(C(=O)NC(C#N)=C(Cl)Cl)cc1 | / | 80.2 | 135.7 | . | 44.6
COc1cccc(-c2nc(CS(=O)CC(=O)NCc3ccccc3)c(C)o2)c1 (stereo not given) | . | . | 69.2 | . | .
O=C(Cc1ccc(F)cc1)NC1CCSC1=O (stereo not given) | . | . | 40.9 | . | .

Screening data: PubChem BioAssay, several laboratories
